Measured values reported in ChEMBL document CHEMBL1144399, “Peptoid-peptide hybrids as potent novel melanocortin receptor ligands” (J Med Chem, 2005).
Where a SMILES comes first, the peptide text is derived from it. [ ]: non-standard residue; d: D form. Gly(N(CH2)2(3-indolyl)) = O=C(O)CNCCc1c[nH]c2ccccc12; Gly(N-(CH2)3-guanidino) = N=C(N)NCCCNCC(=O)O; Nle = CCCC[C@H](N)C(=O)O; Nphe = O=C(O)CNCc1ccccc1; NBuGly = CCCCNCC(=O)O; Nlys = NCCCCNCC(=O)O

What was measured:
Assay type in all cases: cell-based, HEK293
Melanocortin receptor 5 [1] = target: T1, Melanocortin receptor 5 (Mus musculus, UniProt P41149); assay: Displacement of [125I]NDP-MSH from mouse melanocortin receptor-5 expressed in 293 HEK cells
Procedure, shortened: (§1)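 Radioligand competition with [125I]-NDP-MSH on HEK293 cells expressing human MC3, human MC4 or mouse MC5 receptor. Ligands up to 30 µM. IC50 reported as -log(IC50) (M) with 95% confidence ranges. Ligands without activation activity were tested only at a single 30 µM concentration.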

Melanocortin receptor 4 [2] = target: T2, Melanocortin receptor 4 (Homo sapiens, UniProt P32245); assay: Displacement of [125I]NDP-MSH from human melanocortin receptor-4 expressed in 293 HEK cells; procedure, shortened: as §1
Melanocortin receptor 3 [3] = target: T3, Melanocortin receptor 3 (Homo sapiens, UniProt P41968); assay: Effective concentration against human melanocortin receptor-3 expressed in 293 HEK cells
Procedure, shortened: (§2)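 LacZ reporter-gene activation assay in HEK293 cells expressing human MC3, human MC4 or mouse MC5 receptor. Dose-response curves run up to 30 µM. EC50 reported as -log(EC50) (M) with 95% confidence ranges. Incomplete or absent curves at 30 µM were not assigned values.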

Melanocortin receptor 3 [4] = target: T3, Melanocortin receptor 3; assay: Displacement of [125I]NDP-MSH from human melanocortin receptor-3 expressed in 293 HEK cells; procedure, shortened: as §1
Melanocortin receptor 5 [5] = target: T1, Melanocortin receptor 5; assay: Effective concentration against mouse melanocortin receptor-5 expressed in 293 HEK cells; procedure, shortened: as §2
Melanocortin receptor 4 [6] = target: T2, Melanocortin receptor 4; assay: Effective concentration against human melanocortin receptor-4 expressed in 293 HEK cells; procedure, shortened: as §2

T1 sequence (P41149 whole entry): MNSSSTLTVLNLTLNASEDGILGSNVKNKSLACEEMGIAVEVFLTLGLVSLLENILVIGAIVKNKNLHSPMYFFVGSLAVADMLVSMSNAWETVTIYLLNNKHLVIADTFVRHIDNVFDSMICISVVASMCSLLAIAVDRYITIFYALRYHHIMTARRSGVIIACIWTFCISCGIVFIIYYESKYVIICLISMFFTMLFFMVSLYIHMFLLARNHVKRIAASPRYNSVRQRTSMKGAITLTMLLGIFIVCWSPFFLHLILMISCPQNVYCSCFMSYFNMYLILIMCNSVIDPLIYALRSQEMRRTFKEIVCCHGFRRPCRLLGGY
T3 sequence (P41968 whole entry): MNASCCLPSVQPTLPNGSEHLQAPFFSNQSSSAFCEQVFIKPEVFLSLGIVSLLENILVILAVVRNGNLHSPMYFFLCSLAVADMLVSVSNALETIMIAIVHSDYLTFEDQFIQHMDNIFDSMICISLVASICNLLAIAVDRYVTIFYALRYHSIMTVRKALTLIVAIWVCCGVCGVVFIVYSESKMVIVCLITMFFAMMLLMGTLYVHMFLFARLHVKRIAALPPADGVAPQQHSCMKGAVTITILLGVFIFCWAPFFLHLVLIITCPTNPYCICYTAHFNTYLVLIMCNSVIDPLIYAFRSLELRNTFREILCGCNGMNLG
T2 sequence (P32245 whole entry): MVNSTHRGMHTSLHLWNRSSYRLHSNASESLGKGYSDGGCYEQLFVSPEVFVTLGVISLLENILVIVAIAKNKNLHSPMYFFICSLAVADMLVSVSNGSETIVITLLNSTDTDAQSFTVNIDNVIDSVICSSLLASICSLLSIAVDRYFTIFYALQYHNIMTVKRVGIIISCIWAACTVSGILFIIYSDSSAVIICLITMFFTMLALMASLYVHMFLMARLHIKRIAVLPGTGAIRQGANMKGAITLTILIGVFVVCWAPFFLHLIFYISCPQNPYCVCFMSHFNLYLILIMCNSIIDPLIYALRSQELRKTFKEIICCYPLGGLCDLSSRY

SMILES	IC50 (Melanocortin receptor 5 [1]) [nM]	IC50 (Melanocortin receptor 4 [2]) [nM]	EC50 (Melanocortin receptor 3 [3]) [nM]	IC50 (Melanocortin receptor 3 [4]) [nM]	EC50 (Melanocortin receptor 5 [5]) [nM]	EC50 (Melanocortin receptor 4 [6]) [nM]
CCCCN(CC(=O)NCC(=O)N(CCCCN)CC(=O)N[C@H](Cc1ccccc1)C(=O)N[C@@H](CCCNC(=N)N)C(=O)N[C@@H](Cc1c[nH]c2ccccc12)C(=O)NCC(N)=O)C(C)=O	794	63.1	2000	1260	7940	63.1
CCCCN(CC(=O)NCC(=O)N[C@@H](CCCCN)C(=O)N[C@H](Cc1ccccc1)C(=O)N(CCCN=C(N)N)CC(=O)N(CCc1c[nH]c2ccccc12)CC(=O)NCC(N)=O)C(C)=O	1260	251	158	3160	316	100
CCCCN(CC(=O)NCC(=O)N[C@@H](CCCCN)C(=O)N[C@H](Cc1ccccc1)C(=O)N[C@@H](CCCNC(=N)N)C(=O)N(CC(=O)NCC(N)=O)Cc1c[nH]c2ccccc12)C(C)=O	1580	794	794	1260	3980	631
CCCCN(CC(=O)NCC(=O)N(CCCCN)CC(=O)N[C@H](Cc1ccccc1)C(=O)N[C@@H](CCCNC(=N)N)C(=O)N(CC(=O)NCC(N)=O)Cc1c[nH]c2ccccc12)C(C)=O	2000	794	–	2000	–	3980
CCCC[C@H](NC(C)=O)C(=O)NCC(=O)N[C@@H](CCCCN)C(=O)N[C@H](Cc1ccccc1)C(=O)N(CCCNC(=N)N)CC(=O)N(CCc1c[nH]c2ccccc12)CC(=O)NCC(N)=O	1000	79.4	158	2000	15.8	79.4
CCCCN(CC(=O)NCC(=O)N(CCCCN)CC(=O)N[C@H](Cc1ccccc1)C(=O)N(CCCN=C(N)N)CC(=O)N(CCc1c[nH]c2ccccc12)CC(=O)NCC(N)=O)C(C)=O	2000	1000	6310	3980	–	794
CCCC[C@H](NC(C)=O)C(=O)NCC(=O)N(CCCCN)CC(=O)N[C@H](Cc1ccccc1)C(=O)N[C@@H](CCCNC(=N)N)C(=O)N(CCc1c[nH]c2ccccc12)CC(=O)NCC(N)=O	–	–	–	–	–	2000
CCCC[C@H](NC(C)=O)C(=O)NCC(=O)N(CCCCN)CC(=O)N[C@H](Cc1ccccc1)C(=O)N[C@@H](CCCN=C(N)N)C(=O)N(CC(=O)NCC(N)=O)Cc1c[nH]c2ccccc12	631	158	5010	794	2000	1260
CCCC[C@H](NC(C)=O)C(=O)NCC(=O)N[C@@H](CCCCN)C(=O)N[C@H](Cc1ccccc1)C(=O)N[C@@H](CCCN=C(N)N)C(=O)N(CC(=O)NCC(N)=O)Cc1c[nH]c2ccccc12	794	251	316	501	251	158
CCCCN(CC(=O)NCC(=O)N[C@@H](CCCCN)C(=O)N[C@H](Cc1ccccc1)C(=O)N(CCCN=C(N)N)CC(=O)N[C@@H](Cc1c[nH]c2ccccc12)C(=O)NCC(N)=O)C(C)=O	–	–	5010	–	6310	794
CCCC[C@H](NC(C)=O)C(=O)NCC(=O)N[C@@H](CCCCN)C(=O)N[C@H](Cc1ccccc1)C(=O)N(CCCCN=C(N)N)CC(=O)N[C@@H](Cc1c[nH]c2ccccc12)C(=O)NCC(N)=O	2000	158	–	3980	63.1	251
CCCCN(CC(=O)NCC(=O)N[C@@H](CCCCN)C(=O)N[C@H](Cc1ccccc1)C(=O)N(CCCN=C(N)N)CC(=O)N(CC(=O)NCC(N)=O)Cc1c[nH]c2ccccc12)C(C)=O	3160	794	–	7940	–	501
CCCCN(CC(=O)NCC(=O)N(CCCCN)CC(=O)N[C@H](Cc1ccccc1)C(=O)N[C@@H](CCCN=C(N)N)C(=O)N(CCc1c[nH]c2ccccc12)CC(=O)NCC(N)=O)C(C)=O	6310	2000	–	–	–	6310
CCCCN(CC(=O)NCC(=O)N[C@@H](CCCCN)C(=O)N[C@H](Cc1ccccc1)C(=O)N[C@@H](CCCNC(=N)N)C(=O)N(CCc1c[nH]c2ccccc12)CC(=O)NCC(N)=O)C(C)=O	–	–	3160	–	–	316
CCCC[C@H](NC(C)=O)C(=O)NCC(=O)N[C@@H](CCCCN)C(=O)N[C@H](Cc1ccccc1)C(=O)N[C@@H](CCCNC(=N)N)C(=O)N[C@@H](Cc1c[nH]c2ccccc12)C(=O)NCC(N)=O	–	2.51	7.94	200	31.6	0.501
CCCC[C@H](NC(C)=O)C(=O)NCC(=O)N[C@@H](CCCCN)C(=O)N[C@H](Cc1ccccc1)C(=O)N(CCCNC(=N)N)CC(=O)N[C@@H](Cc1c[nH]c2ccccc12)C(=O)NCC(N)=O	3160	398	3980	5010	251	631
CCCCN(CC(=O)NCC(=O)N(CCCCN)CC(=O)N[C@H](Cc1ccccc1)C(=O)N(CCCN=C(N)N)CC(=O)N(CC(=O)NCC(N)=O)Cc1c[nH]c2ccccc12)C(C)=O	3980	3980	–	–	–	5010
CCCC[C@H](NC(C)=O)C(=O)NCC(=O)N[C@@H](CCCCN)C(=O)N[C@H](Cc1ccccc1)C(=O)N[C@@H](CCCN=C(N)N)C(=O)N(CCc1c[nH]c2ccccc12)CC(=O)NCC(N)=O	10000	316	2000	7940	2000	316
CCCCN(CC(=O)NCC(=O)N[C@@H](CCCCN)C(=O)N[C@H](Cc1ccccc1)C(=O)N[C@@H](CCCN=C(N)N)C(=O)N[C@@H](Cc1c[nH]c2ccccc12)C(=O)NCC(N)=O)C(C)=O	–	20	25.1	126	794	2.51
CCCCN(CC(=O)NCC(=O)N[C@@H](CCCCN)C(=O)N(CC(=O)N[C@@H](CCCN=C(N)N)C(=O)N[C@@H](Cc1c[nH]c2ccccc12)C(=O)NCC(N)=O)Cc1ccccc1)C(C)=O (Ac-[NBuGly]GK[Nphe]RWG-NH2)	5010	5010	–	–	–	2000
CCCCN(CC(=O)NCC(=O)N(CCCCN)CC(=O)N[C@@H](Cc1ccccc1)C(=O)N(CCCN=C(N)N)CC(=O)N[C@@H](Cc1c[nH]c2ccccc12)C(=O)NCC(N)=O)C(C)=O (Ac-[NBuGly]G[Nlys]F[Gly(N-(CH2)3-guanidino)]WG-NH2)	–	5010	–	–	6310	3160
CCCC[C@H](NC(C)=O)C(=O)NCC(=O)N[C@@H](CCCCN)C(=O)N(CC(=O)N[C@@H](CCCN=C(N)N)C(=O)N[C@@H](Cc1c[nH]c2ccccc12)C(=O)NCC(N)=O)Cc1ccccc1 (Ac-[Nle]GK[Nphe]RWG-NH2)	–	–	–	–	–	1260
CCCC[C@H](NC(C)=O)C(=O)NCC(=O)N[C@@H](CCCCN)C(=O)N(CC(=O)N(CCCN=C(N)N)CC(=O)N(CCc1c[nH]c2ccccc12)CC(=O)NCC(N)=O)Cc1ccccc1 (Ac-[Nle]GK[Nphe][Gly(N-(CH2)3-guanidino)][Gly(N(CH2)2(3-indolyl))]G-NH2)	–	–	–	–	7940	–
CCCC[C@H](NC(C)=O)C(=O)NCC(=O)N(CCCCN)CC(=O)N[C@@H](Cc1ccccc1)C(=O)N(CCCN=C(N)N)CC(=O)N[C@@H](Cc1c[nH]c2ccccc12)C(=O)NCC(N)=O (Ac-[Nle]G[Nlys]F[Gly(N-(CH2)3-guanidino)]WG-NH2)	–	–	–	–	501	2000
CCCC[C@H](NC(C)=O)C(=O)NCC(=O)N(CCCCN)CC(=O)N(CC(=O)N[C@@H](CCCN=C(N)N)C(=O)N[C@@H](Cc1c[nH]c2ccccc12)C(=O)NCC(N)=O)Cc1ccccc1 (Ac-[Nle]G[Nlys][Nphe]RWG-NH2)	–	–	–	–	–	2000
CCCC[C@H](NC(C)=O)C(=O)NCC(=O)N(CCCCN)CC(=O)NC(Cc1ccccc1)C(=O)N(CCCNC(=N)N)CC(=O)N(CC(=O)NCC(N)=O)Cc1c[nH]c2ccccc12 (single isomer, unassigned)	3160	3160	6310	–	3160	2000
